This is a sample that favours compounds with a hit; in the whole collection about 2.6% have one here.
SENP8 block-1: blocks the human protease SENP8. Q96LD8. purified SENP8, Z-RLRGG-aminoluciferin cleavage, luminescence. inhibition, % at 10 µM. 1.2% of 330,000 active. AID 2540; in the data active = inhibition above about 50%
SENP6 block: SENP6 protease inhibition; AID 2599; Q9GZR1; Recombinant SENP6 catalytic domain, aminoluciferin luminescence; 1.8% of 330,000 active; inhibition, % at 10 µM;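 active = inhibition above about 50% at the single tested dose, limit read from the data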;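 also: plate controls were DMSO wells with enzyme for no effect and DMSO wells lacking enzyme for full effect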
Target sequence (Q9GZR1 628-1112 limits assumed): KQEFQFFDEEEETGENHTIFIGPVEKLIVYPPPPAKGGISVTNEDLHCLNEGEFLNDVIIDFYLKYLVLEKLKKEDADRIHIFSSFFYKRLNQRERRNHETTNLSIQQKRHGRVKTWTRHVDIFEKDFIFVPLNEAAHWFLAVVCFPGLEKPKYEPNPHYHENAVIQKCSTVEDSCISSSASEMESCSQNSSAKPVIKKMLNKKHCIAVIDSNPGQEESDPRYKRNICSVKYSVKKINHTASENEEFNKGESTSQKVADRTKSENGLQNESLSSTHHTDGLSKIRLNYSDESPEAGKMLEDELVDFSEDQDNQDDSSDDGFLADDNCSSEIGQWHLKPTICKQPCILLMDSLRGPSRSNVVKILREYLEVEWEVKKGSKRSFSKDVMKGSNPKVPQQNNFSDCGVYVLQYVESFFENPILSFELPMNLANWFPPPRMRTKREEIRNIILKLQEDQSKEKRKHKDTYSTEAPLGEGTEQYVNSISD
SENP1 FRET inh: inhibitors of human SENP1 SUMO protease catalytic domain; Q9P0U3; recombinant SENP1 catalytic domain, CyPet-SUMO1-YPet FRET cleavage; inhibition, % at 10 µM; 0.21% of 360,000 active;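 active = inhibition at least 30% at 10 µM, raw YFP signal under a set limit, fluorescence ratio 0.5 to 1.5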;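 also: 0% = enzyme with DMSO and 100% = no enzyme wells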
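Assay system – human recombinant His6-tagged SENP1 catalytic domain enzyme · Input – SENP1 enzyme, 20 pM final · Buffer or medium – Tris pH 8 buffer plus EDTA, NaCl, BME, BSA, NP40, catalase · Schedule – 50 min reaction at room temperature · Technique – FRET read of cyan and yellow fluorescence · Control set – no-enzyme wells low, DMSO-plus-enzyme wells high control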
SENP7 inh: inhibitors of human SENP7 protease. inhibition, % at 5 µM. Q9BQF6. recombinant SENP7, Z-RLRGG-aminoluciferin luminescence, 40 min. 1.5% of 330,000 active;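 active = inhibition above about 50% at the single test dose, limit read from the data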;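 also: plate controls were DMSO with enzyme for no effect and no enzyme buffer wells for full effect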
SENP8 block-2: blocks human SENP8 cleavage of Nedd8 substrate; recombinant SENP8, Nedd8 substrate fluorescence; inhibition, % at 20 µM; 0.64% of 360,000 active; in the data active = inhibition mostly above about 40%, no sharp cut-off; inactive = mostly below about 27%
Platelet DG rel: modulates dense granule release in human platelets; human platelet-rich plasma, SFLLRN dense granule ATP release, luminescence; inhibition, %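 (compounds screened at 7.5 µM in platelet-rich plasma)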; 0.22% of 300,000 active; AID 1663;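 active = mean replicate score, as percent of positive control, at or above 50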
SENP8 conf: human SENP8 inhibition, confirmed | shares compounds with SENP7 inh | Recombinant SENP8, Z-RLRGG-aminoluciferin luminescence, 60 min | 40% of 6,200 active | inhibition, % at 12.5 µM;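 active = mean inhibition across replicates above about 50%, limit read from the data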
SENP6 conf: human SENP6 inhibition, confirmed | 58% of 6,200 active | shares compounds with SENP7 inh | recombinant SENP6, Z-RLRGG-aminoluciferin luminescence | inhibition, % at 12.5 µM
SENP7 confirm: confirmation of human SENP7 protease inhibitors; recombinant SENP7, Z-RLRGG-aminoluciferin luminescence, 40 min; inhibition, % at 12.5 µM; 69% of 6,200 active; shares compounds with SENP7 inh; AID 488917
Casp3 select: inhibits human caspase-3 in SENP selectivity test; shares compounds with SENP7 inh; purified caspase-3, Z-DEVD-aminoluciferin luminescence, 60 min; inhibition, % at 12.5 µM; 60% of 6,200 active;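 active = mean inhibition above about 50%, limit read from the data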;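 also: plate controls were enzyme with DMSO for no effect and wells without caspase-3 for full effect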
SENP luc ctr: counter-screen for SENP inhibitors: luminescence interference. shares compounds with SENP7 inh. Pre-incubated SENP8/Z-RLRGG-aminoluciferin, luciferase luminescence interference. inhibition, % at 12.5 µM. 39% of 6,200 active. AID 488919;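 active = mean inhibition above about 50% when retested at one dose, limit read from the data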;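 also: plate controls were DMSO wells with completed reaction for no effect and substrate without enzyme for full effect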
* hit, by the source's call; x = no result given.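 The calls were made as follows, unless noted: active = mean inhibition above about 50% in the one-dose retest (limit read from the data); inactive = the rest.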

SMILES | SENP8 block-1 | SENP6 block | SENP1 FRET inh | SENP7 inh | SENP8 block-2 | Platelet DG rel | SENP8 conf | SENP6 conf | SENP7 confirm | Casp3 select | SENP luc ctr
Cc1nn(-c2ccccc2)c(Cl)c1/C=N/Nc1ccc(Cl)c(C(=O)O)c1 | 97* | 100* | 1 | 92* | -16 | 9 | 99* | 100* | 103* | 85* | 80*
O=C(Oc1c(Br)cc([N+](=O)[O-])cc1Br)c1cccnc1 | 0 | 5 | -4 | -7 | 36 | 3 | x | x | x | x | x
O=C(Cc1ccc(OCc2ccccc2)cc1)NCc1ccc2c(c1)OCO2 | x | x | 1 | x | 7 | x | x | x | x | x | x
O=C(Nc1ccc2c(c1)OCO2)c1ccccn1 | 53* | 66* | 0 | 57* | 12 | x | 71* | 71* | 88* | 89* | 73*
O=C(Nc1ccc(COc2ccccc2)cc1)c1cccc([N+](=O)[O-])c1 | -4 | 9 | 1 | 63* | 16 | 1 | -1 | 0 | 2 | 6 | 5
Cc1nc2ccc(N=NC3=C(O)CC(C)(C)CC3=O)cc2s1 | -1 | 14 | 9 | 2 | 19 | -2 | x | x | x | x | x
COc1ccc(N(CC(=O)NCc2ccc3c(c2)OCO3)S(C)(=O)=O)cc1OC | -6 | -12 | 0 | 94* | 5 | -10 | 2 | 0 | -2 | -2 | -2
Cc1ccc(C(=O)Cc2nc3ccccc3[nH]2)cc1 | -2 | -20 | -25 | 4 | -3 | -5 | x | x | x | x | x
CC(=O)N(/N=C1\Sc2ccccc2C1=O)c1ccc(C)cc1C | 83* | 87* | -10 | 70* | -53 | 24 | 6 | 65* | 38 | 15 | -1
COc1ccc2c(c1)CC(C(=O)Nc1ccc(Cl)cc1)/C(=N/O)O2 (stereo not drawn) | 8 | 21 | 0 | 0 | 16 | -1 | x | x | x | x | x
CCCCC(CC)C(=O)Nc1cc(C(=O)NCCC)ccc1N1CCC2(CC1)CC(c1ccccc1)=NO2 (stereo not drawn) | 0 | 3 | -2 | 0 | 2 | -2 | x | x | x | x | x
COc1ccc(/C=C/c2ccc3cccc(O)c3n2)c(OC)c1OC | -10 | 5 | -3 | -4 | -134 | 3 | x | x | x | x | x
Cc1nnc(SC/C=C/c2ccccc2)n(N)c1=O | 3 | 1 | 2 | -2 | 8 | x | x | x | x | x | x
CCC(=O)Nc1ccc(-c2ccc(N3CCC(C)CC3)nn2)cc1 | 1 | 5 | -1 | 1 | -45 | -4 | x | x | x | x | x
Cc1ccccc1-c1cc2nc(-c3ccc([N+](=O)[O-])cc3)cc(=O)n2[nH]1 | -1 | 18 | 5 | 9 | -5 | -2 | x | x | x | x | x
O=C(/C=C/c1c(F)cccc1Cl)Nc1cccnc1 | 83* | 87* | -3 | 90* | 14 | 5 | 28 | 85* | 98* | 87* | 44
CCOc1nc(NC(=O)NC(=O)c2ccccc2)nc(-c2ccccc2)n1 | -7 | -9 | 2 | -2 | 4 | -14 | x | x | x | x | x
CCC(C)COC(=O)c1ccc(C(=O)O)cc1 (stereo not drawn) | 26 | 62* | 1 | 2 | 26 | -2 | 42 | 45 | 81* | 86* | 70*
CCOC(=O)C1(CCOc2ccccc2)CCN(C(=O)CCSC)CC1 | x | x | -14 | x | -7 | -1 | x | x | x | x | x
COc1ccc(F)c(CN2CCCC(CNS(=O)(=O)c3cccc4cccnc34)C2)c1 (stereo not drawn) | -2 | 9 | -7 | 7 | 8 | 1 | x | x | x | x | x
Cc1cc(C)c(C)c(S(=O)(=O)N[C@@H](C)C(=O)OCc2cc(=O)n3cc(Br)ccc3n2)c1C | 6 | -5 | -18 | 5 | -158 | -3 | x | x | x | x | x
CN1CCN(c2ccc(NC(=O)c3cccc(OCc4ccccc4)c3)cc2)CC1 | 21 | 59* | 0 | 29 | 28 | -16 | 23 | 11 | 23 | 15 | 4

Screening results (PubChem BioAssay)
